ΔTm and IC50 data for eight compounds are collected here from ChEMBL document CHEMBL1156540, “Remarkable DNA binding affinity and potential anticancer activity of pyrrolo[2,1-c][1,4]benzodiazepine-naphthalimide conjugates linked through piperazine side-armed alkane spacers” (Bioorg Med Chem, 2008).

For one test, the system named is DNA. Put plainly: Binding affinity to calf thymus DNA assessed as helix melting temperature at 20 uM after 18 hrs by thermal denaturation assay. Type of test: nucleic-acid assay. Conditions: Bos taurus. The method, boiled down:
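Calf thymus duplex DNA (100 µM in phosphate) with ligand at 20 µM (1:5 ligand/DNA molar ratio), added from concentrated DMSO stock into 10 mM sodium phosphate, 1 mM EDTA, pH 7.00. Incubated at 37 °C before melting. Absorbance followed at 260 nm while heating 1 °C/min over 40–95 °C. Tm taken from maxima of d(A260)/dT derivative plots; ΔTm relative to DNA alone.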

The next test has as its system HOP-62. Nature of the test: Cytotoxicity against human Hop62 cells by SRB assay. Type of test: functional, cell-based. The method, boiled down:
(§1)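 Human tumour lines given dose–response treatment, with growth or viability estimated by sulforhodamine B protein staining. IC50 is the dose giving 50% growth inhibition versus untreated controls, read from IC50 graphs. Triplicate wells; each experiment repeated three times.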
On the technique in general: In SRB staining, fixed cells bind dye roughly in proportion to their protein.

For another test, the system named is SiHa. Nature of the test: Cytotoxicity against human SiHa cells by SRB assay. Type of test: functional, cell-based. The method, boiled down: as §1
The subject of another test is MCF7. Put plainly: Cytotoxicity against human MCF7 cells by SRB assay. It counts as functional, cell-based. The method, boiled down:
as §1

Another test deals with ZR-75-1. Nature of the test: Cytotoxicity against human ZR751 cells by SRB assay. It counts as functional, cell-based. The method, boiled down:
as §1

A further test relates to PC-3. Put plainly: Cytotoxicity against human PC3 cells by SRB assay. It counts as functional, cell-based. The method, boiled down: as §1
The test system of the next test is COLO 205. Put plainly: Cytotoxicity against human Colo205 cells by SRB assay. It counts as functional, cell-based. The procedure, abridged:
as §1

For a further test, the system named is A2780. Nature of the test: Cytotoxicity against human A2780 cells by SRB assay. It counts as functional, cell-based. The method, boiled down: as §1

A word on the ΔTm: it is the shift of the melting midpoint relative to a reference. As to `COc1cc2c(cc1OCCCOc1cc3c(cc1OC)C(=O)N1CCC[C@H]1C=N3)N=C[C@@H]1CCCN1C2=O`, the thermal shift (ΔTm) with DNA was found to be 15.1 °C.

As a reminder, the IC50 is the midpoint of a concentration-inhibition curve. A low value points to higher potency. With `COc1cc2c(cc1OCCN1CCN(CCN3C(=O)c4cccc5cccc(c45)C3=O)CC1)N=C[C@@H]1CCCN1C2=O`, the ΔTm in the test with DNA worked out at 22.7 °C. Moreover, the concentration for half-maximal inhibition (IC50) with HOP-62 is 1200 nM; in the test with SiHa, 1000 nM; in the test with MCF7 it was 1400 nM; with ZR-75-1, below 1000 nM; in the test with PC-3, 800 nM; with COLO 205, 1600 nM. The same compound registered an IC50 in the test on A2780 of 500 nM.

In the test on MCF7, `COc1cccc2c1C(=O)c1c(O)c3c(c(O)c1C2=O)C[C@@](O)(C(=O)CO)C[C@@H]3O[C@H]1C[C@H](N)[C@H](O)[C@H](C)O1` [DOXORUBICIN] had an IC50 of 500 nM.

Consider `COc1cc2c(cc1OCCCCN1CCN(CCCCN3C(=O)c4cccc5cccc(c45)C3=O)CC1)N=C[C@@H]1CCCN1C2=O`, for which the ΔTm in the test on DNA came out at 20.8 °C.

For the compound `COc1cc2c(cc1OCCCN1CCN(CCN3C(=O)c4cccc5cccc(c45)C3=O)CC1)N=C[C@@H]1CCCN1C2=O`, in the test with DNA, the shift in melting temperature (ΔTm) came to 26.5 °C. The IC50 was below 1000 nM with HOP-62; 700 nM with SiHa; 500 nM with MCF7; below 1000 nM with ZR-75-1; 500 nM in the test with PC-3; 500 nM in the test with COLO 205. The same compound returned an IC50 with A2780 of 500 nM.

Turning to `COc1cc2c(cc1OCCCN1CCN(CCCN3C(=O)c4cccc5cccc(c45)C3=O)CC1)N=C[C@@H]1CCCN1C2=O`, the ΔTm in the test with DNA stood at 12.9 °C.

Take `COc1cc2c(cc1OCCCCN1CCN(CCN3C(=O)c4cccc5cccc(c45)C3=O)CC1)N=C[C@@H]1CCCN1C2=O`: the ΔTm with DNA was 23.9 °C. Also, the IC50 in the test on HOP-62 is below 1000 nM; in the test with SiHa, 800 nM; in the test on MCF7, 500 nM; in the test with ZR-75-1, below 1000 nM; in the test on PC-3, 500 nM; in the test on COLO 205, 500 nM. In addition, it took 600 nM to reach half-maximal inhibition with A2780 (IC50).

For `COc1cc2c(cc1O)N=C[C@@H]1CCCN1C2=O`, in the test with DNA, the ΔTm stood at 0.7 °C.
